In ChEMBL document CHEMBL4130635, “2,4-Diaminoquinazolines as Dual Toll-like Receptor (TLR) 7/8 Modulators for the Treatment of Hepatitis B Virus” (J Med Chem, 2018):
Active and inactive are the calls of the source. No cut-off for these calls is given here.

Tests used:
[1] = Stability in mouse hepatocytes assessed compound turnover at 1 uM after 60 mins; assay type: ADME, cell-based, Hepatocyte; conditions: read-out: Drug metabolism
[2] = Protein binding in cynomolgus monkey plasma fraction at 5 uM after 4.5 hrs LC-MS/MS-based rapid equilibrium dialysis method; assay type: ADME, cell-free, Macaca fascicularis; conditions: read-out: PPB (converted)
[3] = Hepatic extraction ratio in Sprague-Dawley rat hepatocytes; assay type: ADME, cell-based, Hepatocyte; conditions: in vivo, in the assay text read “in Sprague-Dawley rat” for “in Sprague-Dawley rat hepatocytes”, read-out: ERH
Outline: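 Male Sprague-Dawley rats given 10 mg/kg po as a solution; compound measured in portal vein and systemic circulation to derive the hepatic extraction ratio.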

[4] = Cmax in C57BL/6J mouse liver at 30 mg/kg, po by LC-MS analysis; assay type: ADME, organism-based; parameters: dose 30 mg/kg, route oral
Outline: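 Healthy C57BL/6 mice, groups of 15, given a single oral dose (0.3, 1, 3, 10 or 30 mg/kg) in 20% HP-β-CD. Blood drawn at 0.5 h. Three mice per group sacrificed at 0.5, 1, 2, 4 or 7 h, and compound in plasma and liver measured by LC−MS. Values rounded to whole numbers.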

[5] = AUC (0 to last) in C57BL/6J mouse liver at 10 mg/kg, po by LC-MS analysis; assay type: ADME, organism-based; conditions: in vivo
Outline: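 Healthy C57BL/6 mice were dosed once by mouth at 0.3, 1, 3, 10 or 30 mg/kg in 20% HP-β-CD, in groups of 15 per dose. Three mice per group were sacrificed at 0.5, 1, 2, 4 or 7 h, and plasma and liver compound levels were measured by LC–MS. Values were rounded to whole numbers.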

Plasma [6] = assay: Upregulation of IP-10 mRNA expression levels in C57BL/6J mouse plasma at 30 mg/kg, po by RT-qPCR analysis (reference value: 1); assay type: functional
Liver [7] = assay: Effect on cytokine profile in C57BL/6J mouse liver assessed as IL-12p70 levels at 0.3 mg/kg, po by multiplex assay (reference value: 5 pg/g); assay type: functional, organism-based
Outline: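 Single oral gavage in 20% HP-β-CD to healthy C57BL/6 mice, groups of 15 at 0.3, 1, 3, 10 or 30 mg/kg. Three mice per group sacrificed at 0.5, 1, 2, 4 or 7 h. Plasma and liver cytokines by multiplex, maximum level reported, rounded to nearest multiple of 5.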

Liver [8] = assay: Proinflammatory activity in C57BL/6J mouse liver assessed as IL-1beta levels at 0.3 mg/kg, po by multiplex assay; assay type: functional
Plasma [9] = assay: Proinflammatory activity in C57BL/6J mouse plasma assessed as CXCL-1 levels at 1 mg/kg, po by multiplex assay (reference value: 230 pg/ml); assay type: functional
Plasma [10] = assay: Proinflammatory activity in C57BL/6J mouse plasma assessed as IL-6 levels at 3 mg/kg, po by multiplex assay (reference value: 505 pg/ml); assay type: functional
Plasma [11] = assay: Proinflammatory activity in C57BL/6J mouse plasma assessed as IL-6 levels at 10 mg/kg, po by multiplex assay (reference value: 505 pg/ml); assay type: functional
Liver [12] = assay: Proinflammatory activity in C57BL/6J mouse liver assessed as TNFalpha levels at 30 mg/kg, po by multiplex assay (reference value: 15 pg/g); assay type: functional
[13] = Cmax in cynomolgus monkey plasma at 3 mg/kg, po by LC-MS analysis; assay type: ADME, organism-based, Macaca fascicularis; parameters: dose 3 mg/kg, route oral
Outline: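 Healthy cynomolgus monkeys received oral doses of 1, 3, 9 and 30 mg/kg, with a 2-week wash-out between doses. Systemic compound concentrations by LC−MS at 0.25, 0.5, 1, 2, 4, 8 and 24 h postdose.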

Cynomolgus monkey [14] = assay: Induction of IFNalpha levels in cynomolgus monkey plasma at 9 mg/kg, po after 24 hrs by ELISA; assay type: functional, Macaca fascicularis
Outline: (§1)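 Healthy cynomolgus monkeys given single oral doses of 1, 3, 9 and 30 mg/kg, with a 2-week wash-out planned between doses. Systemic cytokine levels in plasma were sampled at 0.5, 1, 2, 4, 9 and 24 h postdose.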

Cynomolgus monkey [15] = assay: Effect on cytokine profile in cynomolgus monkey plasma assessed as IP10 levels at 3 mg/kg, po after 24 hrs by Luminex assay (reference value: 18.5 pg/ml); assay type: functional, Macaca fascicularis; outline: as §1
Cynomolgus monkey [16] = assay: Effect on cytokine profile in cynomolgus monkey plasma assessed as IP10 levels at 9 mg/kg, po after 24 hrs by Luminex assay (reference value: 18.5 pg/ml); assay type: functional, Macaca fascicularis; outline: as §1
Cynomolgus monkey [17] = assay: Effect on cytokine profile in cynomolgus monkey plasma assessed as IL-15 levels at 30 mg/kg, po after 24 hrs by Luminex assay (reference value: 20 pg/ml); assay type: functional, Macaca fascicularis; outline: as §1
Cynomolgus monkey [18] = assay: Activation of monocytes in cynomolgus monkey plasma assessed as upregulation of IL1Ra levels at 3 mg/kg, po after 24 hrs by Luminex assay (reference value: 320 pg/ml); assay type: functional, Macaca fascicularis
Cynomolgus monkey [19] = assay: Anti-inflammatory activity in cynomolgus monkey plasma assessed as IL-10 levels at 1 mg/kg, po after 24 hrs by Luminex assay (reference value: 195 pg/ml); assay type: functional, Macaca fascicularis
Cynomolgus monkey [20] = assay: Anti-inflammatory activity in cynomolgus monkey plasma assessed as IL-10 levels at 30 mg/kg, po after 24 hrs by Luminex assay (reference value: 195 pg/ml); assay type: functional, Macaca fascicularis
Cynomolgus monkey [21] = assay: Induction of ISG response in cynomolgus monkey plasma assessed as upregulation of Mx1 mRNA expression at 3 mg/kg, po after 24 hrs by Fluidigm RT-qPCR analysis (reference value: 1); assay type: functional, Macaca fascicularis
Outline: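 Cynomolgus monkeys, single oral doses of 1, 3, 9 and 30 mg/kg with a planned 2-week wash-out between doses. Systemic ISG (ISG15, Mx1, OAS1) mRNA was measured by Fluidigm RT-qPCR at 1, 2, 4, 8 and 24 h postdose.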

Cynomolgus monkey [22] = assay: Upregulation of Tlr7 expression in cynomolgus monkey plasma at 30 mg/kg, po after 24 hrs by Fluidigm RT-qPCR analysis (reference value: 1.8); assay type: functional, Macaca fascicularis
Mus musculus = assay: Toxicity in C57BL/6J mouse at 30 mg/kg, po after 1 to 2 hrs […]; assay type: organism-based; conditions: in vivo
[23] = target: T1, TLR7 and TLR8 (Homo sapiens) (UniProt Q9NYK1+Q9NR97); assay: Agonist activity at TLR7/8 in human PBMCs co-cultured with primary human hepatocytes infected with HBV genotype C for 12 days assessed as increase in IL-1beta levels up to 5 uM measured after 42 days
T1 sequence (Q9NR97 whole entry, looked up): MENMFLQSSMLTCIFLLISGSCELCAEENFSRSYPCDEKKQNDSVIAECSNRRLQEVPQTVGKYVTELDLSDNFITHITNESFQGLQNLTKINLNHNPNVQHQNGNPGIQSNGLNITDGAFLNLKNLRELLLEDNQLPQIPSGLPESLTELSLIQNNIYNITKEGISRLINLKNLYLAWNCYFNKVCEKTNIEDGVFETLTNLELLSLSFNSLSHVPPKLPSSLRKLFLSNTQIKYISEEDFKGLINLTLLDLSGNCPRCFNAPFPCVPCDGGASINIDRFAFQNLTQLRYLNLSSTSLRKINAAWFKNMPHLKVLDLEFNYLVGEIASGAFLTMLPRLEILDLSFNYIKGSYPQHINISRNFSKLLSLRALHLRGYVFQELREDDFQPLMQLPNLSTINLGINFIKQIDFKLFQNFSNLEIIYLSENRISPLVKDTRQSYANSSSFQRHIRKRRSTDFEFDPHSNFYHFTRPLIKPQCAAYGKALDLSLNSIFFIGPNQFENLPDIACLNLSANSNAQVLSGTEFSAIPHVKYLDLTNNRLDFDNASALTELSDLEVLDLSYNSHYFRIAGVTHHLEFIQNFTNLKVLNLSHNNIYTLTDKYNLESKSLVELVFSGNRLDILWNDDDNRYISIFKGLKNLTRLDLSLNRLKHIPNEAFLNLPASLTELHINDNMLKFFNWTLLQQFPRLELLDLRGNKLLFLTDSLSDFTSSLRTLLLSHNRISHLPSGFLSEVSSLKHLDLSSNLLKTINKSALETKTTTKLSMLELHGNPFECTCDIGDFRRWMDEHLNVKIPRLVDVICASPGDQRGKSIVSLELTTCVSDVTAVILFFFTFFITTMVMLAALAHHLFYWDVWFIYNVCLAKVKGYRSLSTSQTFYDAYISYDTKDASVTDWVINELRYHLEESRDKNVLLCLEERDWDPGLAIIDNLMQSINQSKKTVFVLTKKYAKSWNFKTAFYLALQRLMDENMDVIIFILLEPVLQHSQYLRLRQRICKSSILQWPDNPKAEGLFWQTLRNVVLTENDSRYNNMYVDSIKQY
T1 sequence (Q9NYK1 whole entry, looked up): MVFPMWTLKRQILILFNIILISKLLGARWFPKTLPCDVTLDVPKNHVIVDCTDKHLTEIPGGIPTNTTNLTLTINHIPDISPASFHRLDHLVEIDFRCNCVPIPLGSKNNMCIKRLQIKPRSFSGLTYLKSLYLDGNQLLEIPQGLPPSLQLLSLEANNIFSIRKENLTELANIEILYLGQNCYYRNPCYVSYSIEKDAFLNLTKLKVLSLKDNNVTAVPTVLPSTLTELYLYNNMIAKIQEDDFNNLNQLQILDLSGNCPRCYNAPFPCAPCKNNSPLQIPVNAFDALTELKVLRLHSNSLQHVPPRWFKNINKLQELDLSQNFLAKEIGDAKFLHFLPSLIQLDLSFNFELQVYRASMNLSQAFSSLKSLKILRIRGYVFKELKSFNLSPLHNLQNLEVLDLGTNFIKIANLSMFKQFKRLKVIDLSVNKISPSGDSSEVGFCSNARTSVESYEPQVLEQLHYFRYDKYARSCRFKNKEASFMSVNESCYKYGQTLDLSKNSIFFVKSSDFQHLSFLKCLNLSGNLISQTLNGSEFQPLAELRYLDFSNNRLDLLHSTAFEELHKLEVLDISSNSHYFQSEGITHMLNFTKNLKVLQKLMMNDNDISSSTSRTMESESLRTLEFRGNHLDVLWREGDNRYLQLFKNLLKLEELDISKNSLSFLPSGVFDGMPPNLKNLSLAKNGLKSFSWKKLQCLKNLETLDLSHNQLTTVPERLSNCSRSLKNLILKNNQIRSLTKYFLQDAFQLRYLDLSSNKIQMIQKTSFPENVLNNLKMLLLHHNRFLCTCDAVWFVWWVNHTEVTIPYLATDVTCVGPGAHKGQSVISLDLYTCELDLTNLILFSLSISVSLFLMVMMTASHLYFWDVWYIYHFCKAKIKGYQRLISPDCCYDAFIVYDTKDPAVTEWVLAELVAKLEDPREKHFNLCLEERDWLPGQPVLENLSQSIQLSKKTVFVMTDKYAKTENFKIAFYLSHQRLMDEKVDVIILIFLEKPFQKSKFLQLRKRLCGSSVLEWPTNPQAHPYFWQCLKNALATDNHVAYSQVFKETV

[24] = target: T1, TLR7 and TLR8 (Homo sapiens); assay: Agonist activity at TLR7/8 in human PBMCs co-cultured with primary human hepatocytes infected with HBV genotype C for 12 days assessed as increase in MIP-1beta levels up to 5 uM measured after 42 days
[25] = target: T1, TLR7 and TLR8 (Homo sapiens); assay: Agonist activity at TLR7/8 in human PBMCs co-cultured with primary human hepatocytes infected with HBV genotype C for 12 days assessed as increase in IL-10 levels up to 5 uM measured after 42 days
[26] = target: T1, TLR7 and TLR8 (Homo sapiens); assay: Agonist activity at TLR7/8 in human PBMCs assessed as reduction in extracellular viral load in human hepatocytes infected with HBV genotype C for 12 days followed by exposure to conditioned supernatant from up to 5 uM compound treated PBMCs measured after 42 days; assay type: cell-based
Cytochrome P450 3A4 = Cytochrome P450 3A4 (Homo sapiens, UniProt P08684); assay: Induction of CYP3A4 (unknown origin); assay type: ADME
Chain of Cytochrome P450 3A4 (P08684 whole entry): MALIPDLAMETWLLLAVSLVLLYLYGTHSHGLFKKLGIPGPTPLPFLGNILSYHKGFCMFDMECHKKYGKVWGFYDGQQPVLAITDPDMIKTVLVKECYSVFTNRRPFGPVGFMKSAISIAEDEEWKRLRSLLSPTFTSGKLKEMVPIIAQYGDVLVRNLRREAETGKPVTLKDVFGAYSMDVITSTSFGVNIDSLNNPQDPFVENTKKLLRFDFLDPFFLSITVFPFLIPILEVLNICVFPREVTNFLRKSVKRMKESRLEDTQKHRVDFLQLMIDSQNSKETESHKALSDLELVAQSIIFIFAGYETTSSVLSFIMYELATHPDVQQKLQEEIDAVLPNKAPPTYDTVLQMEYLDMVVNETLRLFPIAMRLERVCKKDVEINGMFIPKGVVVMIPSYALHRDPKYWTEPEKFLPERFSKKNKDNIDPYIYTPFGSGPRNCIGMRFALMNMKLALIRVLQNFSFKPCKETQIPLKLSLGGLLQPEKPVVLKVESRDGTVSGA

## CCC[C@@H](CCO)Nc1nc(N)nc2c(F)cccc12
[1]
  metabolised at 1 h, 1 µM: 99%
[2]
  fraction unbound at 4.5 h, 5 µM: 0.46
[3]
  hepatic extraction ratio: 0.74
[4]
  Cmax: 7610 ng/g
[5]
  AUClast: 2315 ng·h/g
Plasma [6]
  fold change (FC): 1100
Liver [7]
  Activity: Below limit of detection
Liver [8]
  Activity: 9765 pg/g
Plasma [9]
  Activity: 2155 pg/mL
Plasma [10]
  Activity: 4970 pg/mL
Plasma [11]
  Activity: >10000 pg/mL
Liver [12]
  Activity: 13600 pg/g
[13]
  Cmax: 142 ng/mL
Cynomolgus monkey [14]
  Activity: >51200 pg/mL
Cynomolgus monkey [15]
  Activity: 1490 pg/mL
Cynomolgus monkey [16]
  Activity: 2400 pg/mL
Cynomolgus monkey [17]
  Activity: 85 pg/mL
Cynomolgus monkey [18]
  Activity: 2020 pg/mL
Cynomolgus monkey [19]
  Activity: 1275 pg/mL
Cynomolgus monkey [20]
  Activity: 9135 pg/mL
Cynomolgus monkey [21]
  fold change (FC): 50
Cynomolgus monkey [22]
  fold change (FC): 4.2
Mus musculus
  Activity: Toxic
[23]
  Activity: Active
[24]
  Activity: Active
[25]
  Activity: Active
[26]
  Activity: Active
Cytochrome P450 3A4
  Activity: Not Active
